# Assay outcomes (PubChem)
# DENV2 CPE rescue: inhibitors of DENV2 cytopathic effect; DENV2-infected cells, cytopathic effect rescue, plate reader; CPE inhibition, % at 9.99 µM; 350,000 tested, 1.7% active; AID 651640; in the data active means CPE inhibition above about 20%, passing the limit was not always enough; inconclusive means no clear call, values can overlap the other calls; tested in BHK-21 cells;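 further: 0% = median of neutral control wells and 100% = median of positive control wells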
# ERAP1 HTS inh: blocks human ERAP1 aminopeptidase activity | Q9NZ08 | recombinant ERAP1, Leu-AMC fluorescence, 60 min | inhibition, % at 10.7 µM | 340,000 tested, 0.15% active;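 active means mean replicate inhibition of at least 30%, or all replicates individually reaching that 30% level; inactive means mean below 30% and not every replicate reaching it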;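 further: 0% = neutral control wells and 100% = L-leucinethiol positive control wells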
# SIRT5 block: inhibitors of human sirtuin-5 desuccinylase | 330,000 tested, 1.1% active | AID 652115 | Purified SirT5, succinyl-peptide AMC, trypsin-coupled fluorescence | inhibition, % at 15 µM; in the data active means inhibition above about 15%; inconclusive means no clear call, values can overlap the other calls
# PglD inh: inhibitors of Campylobacter jejuni PglD acetyltransferase; inhibition, % at 12.5 µM; purified PglD enzyme, DTNB colorimetric CoA detection; 360,000 tested, 0.098% active; in the data active means inhibition above about 16%, passing the limit was not always enough; inconclusive means no clear call, values can overlap the other calls
# E-selectin induc: induces E-selectin expression in human endothelial cells. AID 686992. activation, % at 7.58 µM. 260,000 tested, 0.37% active. HUVEC E-selectin immunofluorescence imaging; normalized: neutral wells 0, TNF-alpha wells 100;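 active means mean E-selectin-positive cell signal at least 10% of the positive control, reached in at least 60% of replicates, without over 20% cell loss; inconclusive means no rule given, readout overlaps actives, possibly toxicity-flagged; inactive means the rest, including those meeting only one limit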
#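 Read-out: % PE-positive cells | Test system: HUVEC | Doses: One compound dose added by pin transfer | Buffer or medium: EGM-2 over gelatin coat | Signal: Immunofluorescence imaging | Benchmarks: TNF-alpha, DMSO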
# Numbers without * were called inactive; ? = inconclusive; . = no result shown. The list is not random: actives were taken first. Their share in the collection is about 2.5%.
SMILES,DENV2 CPE rescue,ERAP1 HTS inh,SIRT5 block,PglD inh,E-selectin induc
COc1ccc(S(=O)(=O)N(C)C[C@@H]2Oc3ccc(NC(=O)Nc4ccc5c(c4)OCO5)cc3CC(=O)N([C@@H](C)CO)C[C@H]2C)cc1,31.0*,-0.7,8.5,-0.7,9.0
O=C(C[C@H]1C[C@@H]2c3cc(NC(=O)c4ccc5c(c4)OCO5)ccc3O[C@@H]2[C@@H](CO)O1)NC1CCCC1,-10.7,-1.4,1.8,0.2,-0.2
NC(=O)C(c1ccc(Cl)cc1)c1ccc(Sc2ccc(Cl)cc2)nn1 (stereo not drawn),.,.,.,-3.5,.
COc1ccc(S(=O)(=O)N2CCCCN3[C@H](CO)[C@H](c4ccc(C#CCC(C)C)cc4)[C@@H]3C2)cc1,-6.4,0.6,16.3*,2.0,-0.6
CCn1c2ccccc2c2nnc(SCN3C(=O)c4ccccc4C3=O)nc21,0.8,.,-2.1,.,120.9*
O=c1cc(-c2nn[nH]n2)[nH]c(=O)[nH]1,-5.8,1.2,4.9,1.4,0.2
O=C(c1cccs1)N1CCCC(c2nc3c(nnn3Cc3ccccc3Cl)c(=O)[nH]2)C1 (stereo not drawn),-4.1,2.8,-3.2,1.0,.
Cc1noc(C)c1NC(=O)N(C)C[C@@H]1OCCCC[C@@H](C)Oc2ccc(NC(=O)c3ccncc3)cc2C(=O)N([C@@H](C)CO)C[C@H]1C,-7.4,1.1,-1.8,-2.3,-0.2
COC(=O)c1cccc(NC(=O)c2ccc3c(c2)C(=O)N(C(C)(C)C)C3=O)c1,?,-3.1,-3.6,-6.8,.
COc1ccc(S(=O)(=O)Nc2ccc3c(c2)CC(=O)N([C@H](C)CO)C[C@@H](C)[C@@H](CN(C)Cc2ccc(Oc4ccccc4)cc2)O3)cc1,1.9,1.6,16.1*,-1.8,-0.3
CC(Oc1ccccc1)C(=O)Nc1nnc(C2CCCCC2)s1 (stereo not drawn),1.1,-1.4,22.0*,.,.
COC(=O)c1sc2ccccc2c1N,-5.2,.,.,-4.3,0.3
C[C@@H]1CN([C@@H](C)CO)C(=O)c2cc(C#Cc3ccccc3F)cnc2O[C@H]1CN(C)S(=O)(=O)c1ccccc1F,34.6*,0.4,3.4,-2.2,0.2
O=S(=O)(NC[C@H]1N[C@@H](CO)[C@H]1c1ccc(C2=CCCC2)cc1)c1ccccc1,32.1*,-0.8,2.3,3.3,0.0
COc1cc(C=C2C(=O)C=CC2=O)ccc1O,-1.8,53.5*,28.0*,.,-0.2
CCCCNC(=O)c1onc(CSc2ccccc2)c1C(=O)O,2.3,-1.9,2.2,-2.1,-0.2
COc1ccc(NC(=O)CC2C(=O)N(c3ccccc3)C(=O)N2CCc2cccs2)cc1 (stereo not drawn),-7.7,-2.8,-3.8,2.6,.
CCN(CC)S(=O)(=O)c1ccc(NCCc2ccccn2)nc1,-5.5,-7.7,-10.1,-3.1,.
COc1ccc(S(=O)(=O)Nc2ccc3c(c2)C(=O)N([C@@H](C)CO)C[C@H](C)[C@H](CN(C)Cc2ccc(Cl)c(Cl)c2)OCCCC[C@@H](C)O3)cc1,-2.8,.,.,2.9,-0.1
Cc1noc(C)c1S(=O)(=O)N(C)C[C@H]1Oc2ccc(N(C)C)cc2CC(=O)N([C@@H](C)CO)C[C@H]1C,.,.,.,.,-0.2
Cc1cc2oc(=O)cc(Cn3ccnc3)c2cc1Cl,26.0*,1.6,-0.5,.,0.4
COCC#Cc1ccc([C@@H]2[C@@H](CO)N3CCCCN(S(=O)(=O)c4ccccc4C)C[C@@H]23)cc1,-2.2,-0.1,11.1,1.2,-0.4
CN(C)c1ccc(/C=C/C=N/Nc2nc(N3CCOCC3)nc(N3CCOCC3)n2)cc1,2.4,-3.6,-3.2,1.5,63.0*
CC(C)NC(=O)N(C)C[C@@H]1Oc2cc(-c3cccnc3)ccc2S(=O)(=O)N([C@@H](C)CO)C[C@@H]1C,-3.7,0.8,-4.8,0.4,0.0
Cc1ccc(S(=O)(=O)N(C)C[C@H]2OCCCC[C@H](C)Oc3ccc(NC(=O)Nc4ccc(C(F)(F)F)cc4)cc3C(=O)N([C@H](C)CO)C[C@H]2C)cc1,-3.8,3.6,-1.4,-0.3,.
